M1 antagonist – antagonists of rat M1 muscarinic receptor | P08482 | CHO-M1 cells, Fluo-4 calcium, ACh EC80 antagonist mode; stronger effect = lower value | B-score at 10 µM | actives 3.4% (n = 64,000);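 active = calcium fluorescence response, raw or row-and-column corrected B-score, differing from the plate sample mean either way at a set confidence level, mostly lower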
JNK3 blocker – inhibitors of human JNK3 kinase; purified JNK3 kinase activity, HTS; AID 746; P53779; inhibition, % at 8 µM; actives 0.61% (n = 60,000); in the data active = inhibition above about 17%
Target sequence (P53779 whole entry, looked up): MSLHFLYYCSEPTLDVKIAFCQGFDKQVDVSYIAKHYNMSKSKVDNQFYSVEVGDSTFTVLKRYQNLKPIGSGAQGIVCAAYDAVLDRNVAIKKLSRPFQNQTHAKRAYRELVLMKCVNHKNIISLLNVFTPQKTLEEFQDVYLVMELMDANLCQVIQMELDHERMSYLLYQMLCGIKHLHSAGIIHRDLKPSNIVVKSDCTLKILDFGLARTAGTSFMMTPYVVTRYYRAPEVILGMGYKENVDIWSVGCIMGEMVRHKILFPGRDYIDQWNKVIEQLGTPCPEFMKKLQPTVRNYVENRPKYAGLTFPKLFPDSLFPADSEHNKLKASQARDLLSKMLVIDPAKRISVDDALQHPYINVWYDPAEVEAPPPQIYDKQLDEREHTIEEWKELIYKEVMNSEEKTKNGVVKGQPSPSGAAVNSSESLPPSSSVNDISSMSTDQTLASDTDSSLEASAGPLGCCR
M1 ag – agonists of M1 muscarinic receptor; B-score at 10 µM; actives 3% (n = 64,000); CHO-M1 cells, Fluo-4 calcium fluorescence, agonist mode; stronger effect = higher value;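 active = fluorescence rise, raw or as B-score row- and column-corrected plate score, outside the 99.7% band of its plate's samples, either direction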
BAP1 inh – human BAP1 deubiquitinase inhibition. recombinant BAP1, Ub-AMC hydrolysis fluorescence kinetic; stronger effect = lower value. actives 0.48% (n = 72,000). calls only at 20 µM;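 active = activity remaining at or below 50% of control, provided the compound also passes the data quality filters; inactive = the rest, including low values that fail the filters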
HER2 expr 66K – Her2 kinase expression inhibition; actives 0.69% (n = 65,000); SKBR-3 HER2 protein level, AlphaScreen, 18-24 h; stronger effect = lower value; HER2 level % of control, % at 10 µM;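 active = HER2 level under 5% of the carrier-only control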;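 note: lower value means stronger loss of Her2 protein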
HEK293 NFkB inh – inhibitors of the PMA/ionomycin-induced NF-kB reporter in HEK293 cells; HEK-293 NF-kB luciferase reporter, luminescence; inhibition, % at 3 µM; actives 0.21% (n = 62,000); AID 465;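 active = inhibition above the mean of all tested compounds plus 3 SD, cut at about 40% in these data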
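System – HEK-293 cells with stable firefly luciferase reporter driven by four HIV NF-kB elements · Doses – one dose, 3 µM · Schedule – 1 h compound pre-incubation, 16 h PMA/ionomycin at 37 °C · Technique – luminescence from luciferase substrate reagent · Measure – percent inhibition normalized per plate to DMSO and reference-inhibitor controls · Replicates – tested once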
A number is an active result; . = inactive; / = no result shown; + = active, no number. Rows were chosen to be rich in hits. Some 6.6% of all compounds tested hit in one or more screens of this group.

SMILES	M1 antagonist	JNK3 blocker	M1 ag	BAP1 inh	HER2 expr 66K	HEK293 NFkB inh
O=C(O)C1Nc2c(C(=O)N3CCOCC3)cccc2C2C=CCC12 (configuration not stated)	1.8	.	.	.	.	.
CCOC(=O)c1n[nH]c2ccccc12	.	38	.	.	.	/
CC(NC(=O)Cc1cccs1)C(c1cccs1)N1CCOCC1 (configuration not stated)	1.7	.	.	.	.	.
COc1ccc(-n2c(=O)c3cc4c(=O)n(-c5ccc(OC)cc5[N+](=O)[O-])c(=O)c4cc3c2=O)c([N+](=O)[O-])c1	/	/	/	.	/	/
COC(=O)C1=C(C)N(C)C(C)=C(C(=O)OC)C1c1cccc([N+](=O)[O-])c1	/	/	/	.	/	/
O=C(CSc1c2c(nc3ccc(Cl)cc13)CCCC2)N1CCN(C(=O)c2ccco2)CC1	.	.	.	.	-5.2	.
c1ccc(-n2nc3c(ccc4cnnc43)[nH]2)cc1	.	30	.	.	.	.
CCOC(=O)C1=C(C)N=C2SCCC(=O)N2C1c1ccc(Cl)cc1 (configuration not stated)	/	/	/	.	/	/
O=C(O)C1C2C=CC(C2)C1C(=O)NCc1ccccn1 (configuration not stated)	2.66	/	.	.	.	.
CCn1nnc(NC(=O)c2cccnc2)n1	0.775	.	.	.	.	.
COc1ccc(Cl)cc1C(=O)Nc1ccccc1N1CCN(C)CC1	.	.	.	.	-18	.
COc1ccc(OC)c(S(=O)(=O)Nc2ccc(O)c3ccccc23)c1	.	.	.	.	1.2	.
CC(=O)Nc1ccc2c(c1)nc(CCN1CCOCC1)n2C	.	.	.	.	.	.
COC(=O)CSc1nc2c(c(=O)[nH]c(=O)n2C)n1Cc1cccc(C)c1	/	/	/	.	/	/
CCOC(=O)c1[nH]c(C)c(C(=O)c2cc(F)ccc2F)c1C	.	.	.	.	.	42
O=C(Nc1ccc(-c2nc3cccnc3s2)cc1)c1ccco1	.	22.7	.	/	.	.
CCCCCn1c(CN2CCCCC2CC)nc2c1c(=O)n(C)c(=O)n2C (configuration not stated)	.	.	.	.	-17	.
COc1ccc(-c2cn3c(C)c(C(=O)N4CCc5ccccc5C4)sc3n2)cc1	.	.	4.7	+	.	.
O=c1oc2c(CN3CCOCC3)c(O)ccc2c2c1CCC2	.	.	.	.	.	.
Cn1nc(-c2ccccc2)c2nc3ccccc3nc21	4.5	.	133	.	.	.
CC(=O)Nc1ccc(S(=O)(=O)N2CCC(n3cnc4cc(F)ccc43)CC2)cc1	.	23	.	.	.	.
O=C(CCC1CCCC1)c1c(O)c2ccccc2oc1=O	-2.08	.	8.17	.	.	.
CCOC(=O)C1=C(N)OC2=C(C(=O)CC(C)(C)C2)C1c1ccc(O)c(OC)c1 (configuration not stated)	/	/	/	.	/	/
CCOc1cc(N2CCOCC2)c(OCC)cc1NC(=O)c1nc2nccc(C)n2n1	.	.	4.86	.	.	.
Cc1c(NC(=O)C2CCCNC2=O)c(=O)n(-c2ccccc2)n1C (configuration not stated)	0.691	.	.	.	.	.
SMILES	M1 antagonist	JNK3 blocker	M1 ag	BAP1 inh	HER2 expr 66K	HEK293 NFkB inh
COc1ccc(Nc2nc(N)nc(CSc3n[nH]c(-c4ccccc4)n3)n2)cc1	.	.	.	.	.	.
O=C1c2ccccc2C(=O)c2cc(-c3nc4ccccc4[nH]3)ccc21	/	/	/	.	/	/
COCC(=O)N(C)c1nnc(-c2cnc(C)cn2)s1	.	.	.	.	.	.
CS(=O)(=O)c1nc(-c2ccccc2)cc(C(F)(F)F)n1	.	/	.	/	-23.6	.
Cc1ccc2oc(-c3cc(NC(=O)c4ccco4)ccc3O)nc2c1	/	/	/	.	/	/
CC(=O)OC1C(OC(C)=O)N(C(C)=O)C(=O)N1C(C)=O (configuration not stated)	1.9	.	.	.	.	.
CCOC(=O)c1oc2c(CN3CCN(C)CC3)c(O)ccc2c(=O)c1-c1ccccc1OC	0.81	.	.	.	.	.
O=C(O)CCCN1C(=O)c2ccc(C(=O)O)cc2C1=O	/	/	/	.	/	/
CCC(C)NC(=O)c1cnn2c1NC(c1ccc3c(c1)OCO3)CC2C(F)(F)F (configuration not stated)	.	.	.	.	-28.9	.
CCc1ccc(C(C)NS(=O)(=O)c2ccc3oc4ccccc4c3c2)cc1 (configuration not stated)	/	/	/	.	/	/
CCCOC(=O)C1=C(C)NC2=C(C(=O)CCC2)C1c1cc(OC)c(OC)cc1[N+](=O)[O-] (configuration not stated)	/	/	/	.	/	/
COc1ccc(C(C)=O)cc1COC(=O)c1cc(C)oc1C	.	17.8	.	.	.	.
Cc1ccc(N2CCN(CCc3nc4cc(NC(=O)c5ccco5)ccc4n3C)CC2)cc1	/	.	/	.	.	.
C=CCn1nnnc1SCC(=O)Nc1cccc(OC)c1	11	.	.	.	.	.
O=C1C(C=NCc2cccnc2)=C(O)c2ccccc21	.	28	.	.	.	.
Cc1ccc(N(CC(=O)Nc2ccc3c(c2)OCCO3)S(=O)(=O)c2c(C)n[nH]c2C)cc1	.	.	.	.	.	.
Cc1sc2ncnc(OCC(=O)N3CCN(S(=O)(=O)c4ccc(Cl)cc4)CC3)c2c1C	.	.	.	.	.	.
O=C(Nc1ccc(-c2nc3ccccc3[nH]2)cc1)c1ccccc1Br	/	/	/	.	/	/
CCOC(=O)c1ccc2[nH]c(C)cc(=O)c2c1	.	.	.	.	.	.
CCS(=O)(=O)N1CCC(C(=O)NCCCOC)CC1	.	.	.	.	.	.
O=C(COC(=O)c1ccc([N+](=O)[O-])o1)c1ccc(Br)cc1	/	/	/	.	/	/
CCCN(CCC)S(=O)(=O)c1ccc(C(=O)Nc2nnc(-c3cc(OC)cc(OC)c3)o2)cc1	.	.	.	/	.	.
CCn1c(SCC(=O)c2ccc(CNC(C)=O)o2)nnc1-c1cccs1	2	.	.	.	.	.
CCCN(CCC)S(=O)(=O)c1ccc(C(=O)Nc2nnc(-c3cccc(OC)c3)o2)cc1	.	.	.	.	.	45
COCCCN1C(=O)C(=O)/C(=C(/O)c2ccc(OCC(C)C)cc2)C1c1cccnc1 (configuration not stated)	.	.	.	.	-21	.
SMILES	M1 antagonist	JNK3 blocker	M1 ag	BAP1 inh	HER2 expr 66K	HEK293 NFkB inh
COC(=O)CCn1nnc(-c2cccs2)n1	1.7	.	.	.	.	.
CCN(CC)c1ccc2c(Cl)c(Br)c(=O)oc2c1	.	.	38	/	-27	.
CCc1nnc(NC(=O)CCC(=O)N2CCN(CCc3ccccc3)CC2)s1	.	.	.	.	.	.
Cc1ccc(C(=O)CSc2nnc(COc3cccc(C)c3)o2)cc1	.	.	.	.	.	.
O=C(c1cc2ccccc2oc1=O)N(Cc1ccco1)CC1CCCO1 (configuration not stated)	.	.	.	.	.	.
CN1CCN(c2ccc(Cl)cc2NC(=O)c2ccc(S(=O)(=O)N3CCCCCC3)cc2)CC1	.	.	.	.	-6.0	.

Screens (PubChem)
